The source of these data is PubChem BioAssay.

A short description of test [1]: inhibitors of TNFa-induced NFkB p65 translocation, primary screen, imaging, HUVEC, MLSMR starter and 10KST1 sets (AID 438;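 active means inhibition above 20% together with a positive visual image hit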;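 further: compound added about 3h40 before a 20 min TNFalpha stimulation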;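 on inhibition: signal is the nuclear over cytoplasmic p65 intensity ratio per well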). Conditions: HUVEC TNFa-induced p65 nuclear translocation; cell count: measured here: nuclei count (cytotoxicity indicator), at 2.08 µM; inhibition: at 2 µM, stronger effect = higher value, 0% TNFa-plus-vehicle, 100% no-TNFa wells.
Test [2] can be described thus: endothelial E-selectin expression blockers – imaging, HUVEC, immunofluorescence, MLSMR starter and 10KST1 sets, primary screen (AID 487;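 active means visually confirmed hit in the image check and inhibition above 20%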;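 on inhibition: signal is fraction of cell area covered by stained E-selectin grains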;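 on nuclei count: 100% = median nuclei count of all wells on the same plate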). The conditions noted are these: HUVEC TNFalpha-induced E-selectin immunofluorescence imaging, at 2 µM; inhibition: stronger effect = higher value; nuclei count: measured here: cell number, toxicity.
Test [3] can be described thus: Primary imaging screen for DUSP6 inhibitors that restore phospho-Erk in transfected HeLa cells, chemical complementation (AID 609;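 active means compounds giving at least 50% inhibition in the cell-based MKP-3 phosphatase rescue imaging test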;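 on inhibition: phospho-Erk level distribution per well compared with pooled transfected vehicle control wells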). Conditions: HeLa MKP-3 transfected, phospho-Erk imaging KS statistic, at 10 µM, cells stimulated with TPA for 15 min.
The target of test [4] is Dual specificity protein phosphatase 6 (Homo sapiens) (UniProt Q16828). Described as above. The conditions noted are these: HeLa MKP-3 transfected, phospho-Erk imaging KS statistic; at 10 µM; stronger effect = higher value; cells stimulated with TPA for 15 min.
Test [5] has as its target Voltage-gated potassium channel subunit beta-2 (Rattus norvegicus) (UniProt P62483). In words: inhibitors of rat Kvbeta2 reductase activity – biochemical, NADPH fluorescence, primary screen (AID 622;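 active means fluorescence slope higher than the sample average by over 3 SD, cut at about -0.22 in these data, passing the limit was not always enough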;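 further: slope of raw intensity against log time taken from 70 to 1610 s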). Conditions: recombinant KvBeta, 4-cyanobenzaldehyde reduction, at 10 µM, stronger effect = higher value.
For test [6] the target is unchanged. In words: enhancers of rat Kvbeta2 NADPH turnover – biochemical, NADPH fluorescence, primary screen (AID 623;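 active means NADPH fluorescence slope more negative than the mean of all samples by about 3 SD, 99.7% confidence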;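 further: fluorescence intensity change per second fitted from 20 to 320 s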). Conditions: Recombinant KvBeta, NADPH fluorescence decrease slope, 10 min; at 10 µM; stronger effect = lower value.
Test [7] addresses Muscarinic acetylcholine receptor M4 (Homo sapiens) (UniProt P08173). Description: M4-linked GIRK flux change, two-sided – cell-based, HEK293 M4/GIRK, thallium flux, BTC-AM, M4 allosteric agonist project, primary screen (AID 625;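 active means fluorescence slope after compound addition differing from the mean of all tested samples at 99.7% confidence, mostly higher but some lower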;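 further: thallium influx through GIRK channels coupled to M4 in HEK293 cells with BTC-AM dye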). The conditions noted are these: at 10 µM, actives lie on both sides. The method in brief:
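Assay system: HEK293 cells with M4 receptor and GIRK channels / Controls: carbachol and DMSO controls / Schedule: 1 h dye loading, 2 min kinetic read / Technique: kinetic fluorescence with BTC-AM dye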

A short description of test [8]: inhibitors of larval lipid processing in zebrafish, primary screen, whole organism, PED6 fluorescence, gall bladder and intestine (AID 686).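 Further: larvae 5 to 7 days old with five fish per well; signal comes from phospholipase A2 cleavage of quenched PED6 carried via bile; overnight exposure to compound and PED6 before scoring.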 The conditions noted are these: Zebrafish larvae PED6 lipid processing, fluorescence scoring; screened at 20 µM (by protocol). An outline of the steps:
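Doses: 20 µM single dose. Test system: live zebrafish larvae aged 5-7 days, whole organism. Quantity: five larvae per well. Measured by: By-eye fluorescence microscopy. Reagent: ingested quenched lipid PED6 at 100 nM. Read-out: visual per-well fluorescence inhibition score. Times: overnight exposure of larvae to compound plus PED6.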

Test [9] is described as follows: loss of swimming-algae plug formation – whole organism, Chlamydomonas reinhardtii, WT vs cilia-less mutant, absorbance, 96-well, primary screen (AID 463189;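 active means inhibition at or above 50% relative to wild type and mutant plate controls; inactive means inhibition below 50%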;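 further: 0% = wild type cc124 cells in DMSO and 100% = ciliumless bld1 mutant cells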). The conditions noted are these: Chlamydomonas reinhardtii gravitaxis, OD600 absorbance, 2 days; at 10 µM; stronger effect = higher value.
Where [10] appears, read: measured here: cell density z-score.
[11] abbreviates: measured here: nuclear c-Myc green intensity z-score.
Where [12] appears, read: measured here: nuclear pErk red intensity z-score, stronger effect = higher value.

Active and inactive are the calls of the source.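 How the source made its calls, unless noted: active means a full or partial loss of lipid-probe fluorescence in the fish gall bladder, intestine or both, judged by eye; inactive means no fluorescence loss, or compound toxic to the fish.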

Chain of Voltage-gated potassium channel subunit beta-2 (Rattus norvegicus) (P62483 whole entry, looked up): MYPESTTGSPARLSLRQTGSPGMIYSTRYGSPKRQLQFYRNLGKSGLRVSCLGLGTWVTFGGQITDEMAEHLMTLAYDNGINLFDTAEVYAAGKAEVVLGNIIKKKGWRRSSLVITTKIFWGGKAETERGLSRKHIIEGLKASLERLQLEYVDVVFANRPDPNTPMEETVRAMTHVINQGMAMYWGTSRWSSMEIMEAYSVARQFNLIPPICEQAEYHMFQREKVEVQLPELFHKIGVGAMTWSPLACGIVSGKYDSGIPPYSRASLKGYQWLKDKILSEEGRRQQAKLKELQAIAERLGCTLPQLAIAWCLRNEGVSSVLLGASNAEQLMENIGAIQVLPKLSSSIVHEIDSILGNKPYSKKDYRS
Chain of Muscarinic acetylcholine receptor M4 (Homo sapiens) (P08173 whole entry, looked up): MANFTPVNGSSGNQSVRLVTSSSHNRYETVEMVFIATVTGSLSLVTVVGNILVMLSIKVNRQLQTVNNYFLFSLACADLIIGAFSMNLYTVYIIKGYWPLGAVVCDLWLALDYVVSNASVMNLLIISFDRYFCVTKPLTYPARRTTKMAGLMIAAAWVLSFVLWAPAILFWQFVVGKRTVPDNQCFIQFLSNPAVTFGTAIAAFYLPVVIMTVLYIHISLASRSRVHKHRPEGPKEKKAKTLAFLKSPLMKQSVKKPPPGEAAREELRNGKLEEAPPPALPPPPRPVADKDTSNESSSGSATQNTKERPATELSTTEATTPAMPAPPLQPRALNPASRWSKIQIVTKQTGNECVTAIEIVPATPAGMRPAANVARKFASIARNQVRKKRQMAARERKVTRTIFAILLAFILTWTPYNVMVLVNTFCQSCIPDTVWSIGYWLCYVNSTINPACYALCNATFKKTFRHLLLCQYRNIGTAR
Chain of Dual specificity protein phosphatase 6 (Homo sapiens) (Q16828 whole entry, looked up): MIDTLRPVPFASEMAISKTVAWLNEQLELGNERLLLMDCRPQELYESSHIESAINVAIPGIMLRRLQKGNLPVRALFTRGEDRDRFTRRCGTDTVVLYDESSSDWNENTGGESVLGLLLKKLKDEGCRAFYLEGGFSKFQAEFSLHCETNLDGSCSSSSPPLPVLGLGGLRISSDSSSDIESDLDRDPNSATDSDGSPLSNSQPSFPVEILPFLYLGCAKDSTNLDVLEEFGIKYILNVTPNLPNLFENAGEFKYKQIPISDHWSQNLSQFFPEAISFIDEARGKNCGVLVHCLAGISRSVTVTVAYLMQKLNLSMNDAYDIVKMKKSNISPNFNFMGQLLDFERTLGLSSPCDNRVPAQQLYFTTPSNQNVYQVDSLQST

`C=C(C)CSc1nnc2n(C)c(=O)c3c4c(sc3n12)CCC4`: in test [1], the cell count is 334. Further, the inhibition in test [1] was 8.5% (inactive); in test [2] it was -1.8% (inactive); in test [4], 15.4% (inactive); in [9], 41.8% (inactive). In [2], this compound had a nuclei count of 118%. Further, the results for the z-score in test [3] (setting [10]), in test [3] (setting [11]) and in [3] (setting [12]) were 1.02, -0.186 and -0.897, respectively. Besides, the values for the fluorescence slope in test [5] and in test [7] were -0.438 (inactive) and 0.00483 (inactive), respectively. Moreover, the NADPH fluorescence slope in test [6] was -0.000119 (inactive). In addition, the call in test [8] was inactive.

With `CCC(=O)Nc1c(C#N)c2nc3ccccc3nc2n1C1CCCCC1`, the cell count in test [1] worked out at 563. Further, the inhibition in test [1] was -4.1% (inactive); in [2], 6.8% (inactive); in [4], -2.09% (inactive); in test [9] it was 18.8% (inactive). Also, in [2], the nuclei count is 99.6%. In addition, the z-score in test [3] (setting [10]) was 0.5; in [3] (setting [11]), -1.07; in test [3] (setting [12]) it was -5.03. Besides, the fluorescence slope in test [5] was -0.342 (inactive); in test [7] it was 0.00526 (inactive). Moreover, the NADPH fluorescence slope in [6] is 4.3e-06 (inactive). Besides, in test [8], the outcome was inactive.

Consider `CCCCOc1ccc(C(=O)NCC(=O)NCC(=O)OCC)cc1`, for which, in test [1], the cell count worked out at 357. For the same compound, the inhibition in [1] was -8.2% (inactive); in test [2], -101% (inactive); in test [4] it was -6.59% (inactive); in test [9], -13.2% (inactive). In addition, the nuclei count in [2] was determined as 108%. Besides, the z-score in test [3] (setting [10]) was -0.206; in [3] (setting [11]) it was 0.434; in [3] (setting [12]), -0.573. The figures for the fluorescence slope in test [5] and in [7] were -0.49 (inactive) and 0.00496 (inactive), respectively. The NADPH fluorescence slope in [6] was 4.9e-06 (inactive). The compound was classed as inactive in test [8].

`O=C(NCc1ccccc1)C1C(=O)N(Cc2ccccc2)C(=O)C1C1(O)CCCC1` (stereo unspecified): in test [1], the cell count worked out at 653. Besides, the inhibition in test [1] is -2.4% (inactive); in test [2], -17.9% (inactive); in [4] it was -13.3% (inactive); in [9], -5.5% (inactive). Further, in [2], the nuclei count was found to be 108%. The z-score in test [3] (setting [10]) was -0.94; in [3] (setting [11]), 0.675; in test [3] (setting [12]), 0.754. The fluorescence slope in test [5] is -0.508 (inactive); in test [7], 0.00572 (inactive). Further, the NADPH fluorescence slope in test [6] was -2.1e-05 (inactive). For the same compound, the outcome in test [8] was inactive.

Consider `CCCCn1c(=O)n(C)c(=O)c2c3c(sc21)COC(C)(C)C3`, for which the cell count in test [1] came to 589. Besides, the inhibition in test [1] was -5.2% (inactive); in test [2], -64.5% (inactive); in [4], 1.63% (inactive); in test [9], 43.8% (inactive). The same compound displayed a nuclei count in test [2] of 144%. Besides, the z-score is -0.346 in test [3] (setting [10]), -0.449 in [3] (setting [11]) and -0.806 in test [3] (setting [12]). Besides, the fluorescence slope in test [5] is -0.447 (inactive); in test [7] it was 0.00382 (inactive). For the same compound, in [6], the NADPH fluorescence slope is -1.3e-06 (inactive). In addition, the compound was classed as inactive in test [8].

Consider `Brc1ccc2c(c1)CNc1c(ncnc1N1CCOCC1)O2`, for which the cell count in test [1] was found to be 521. Moreover, the inhibition is -0.7% (inactive) in test [1], 2% (inactive) in test [2], 3.42% (inactive) in [4] and 24.2% (inactive) in [9]. Further, the nuclei count in [2] came to 90%. Besides, the z-score is -1.15 in test [3] (setting [10]), 1.47 in test [3] (setting [11]) and 1.59 in [3] (setting [12]). Besides, the fluorescence slope in test [5] is -0.429 (inactive); in test [7], 0.00419 (inactive). Further, the NADPH fluorescence slope in [6] was 2.8e-05 (inactive). Moreover, the result in [8] was inactive.

`O=C1NCC(COCC2CC=CCC2)O1` (stereo unspecified): the cell count in [1] worked out at 574. The inhibition is -4% (inactive) in test [1], 50.9% (inactive) in test [2], 19.4% (inactive) in test [4] and 41.8% (inactive) in [9]. Further, the nuclei count in test [2] came out at 136%. In addition, the z-score is 0.151 in [3] (setting [10]), -0.463 in test [3] (setting [11]) and -0.815 in test [3] (setting [12]). In addition, the fluorescence slope in test [5] was -0.408 (inactive); in [7], 0.0053 (inactive). Moreover, in test [6], the NADPH fluorescence slope is -2.8e-05 (inactive). Also, the call in test [8] was inactive.

By inhibition is commonly meant the relative decrease from the control value, in per cent.
